Measured values published in ChEMBL document CHEMBL3352199, “Biological evaluation of halogenated thiazolo[3,2-a]pyrimidin-3-one carboxylic acid derivatives targeting the YycG histidine kinase” (Eur J Med Chem, 2014).
Values after ≈ are worked out from the molar mass of the structure shown. Active and inactive are the calls of the source.

Legend:
[1] = system: Staphylococcus epidermidis; test: Antibiofilm activity against Staphylococcus epidermidis ATCC 35984 at 50 uM after 18 hrs by crystal violet staining method; type: functional, organism-based
Outline: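 S. epidermidis ATCC35984 suspension seeded in microtiter wells, 37 °C 6 h to form young biofilm. PBS-washed ×4, then fresh TSB with graded compound dilutions, 37 °C 18 h. Washed, methanol-fixed 15 min, air-dried, crystal violet stained, OD570 read. Cut-off ODc = mean OD570 of negative control + 3×SD (0.28); triplicate.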

[2] = system: Staphylococcus epidermidis; test: Antimicrobial activity against Staphylococcus epidermidis ATCC 12228 after 12 to 16 hrs by broth micro-dilution method; type: functional
Outline: (§1)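 Broth micro-dilution in tubes per CLSI. Serial twofold dilutions in Mueller-Hinton broth, top final concentration 200. The inoculum was 6 h cultures adjusted to 0.5 McFarland. Incubated 37 °C 12–16 h. MIC is the lowest concentration with no visible growth by eye. Growth control (no drug) and sterility control (uninoculated broth) were included.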

Escherichia coli = test: Antimicrobial activity against Escherichia coli ATCC 25922 after 12 to 16 hrs by broth micro-dilution method; type: functional; outline: as §1
[3] = Hemolytic activity in human erythrocytes at 100 uM after 1 hr by spectrophotometry; type: ADME, cell-based; details: erythrocyte, 50 µM, in the assay text read “50 uM” for “100 uM”
Outline: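 Healthy human erythrocytes exposed to compounds. After incubation, centrifuged at 350 × g for 10 min, and hemolysis read as supernatant absorbance at 570 nm. DMSO (0.1%) served as negative control and Triton X-100 (1%) as positive control.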

Staphylococcus aureus = test: Antimicrobial activity against Staphylococcus aureus ATCC 25923 after 12 to 16 hrs by broth micro-dilution method; type: functional; outline: as §1
Shigella flexneri = test: Antimicrobial activity against Shigella flexneri 301 after 12 to 16 hrs by broth micro-dilution method; type: functional; outline: as §1
[4] = system: Staphylococcus epidermidis; test: Antimicrobial activity against Staphylococcus epidermidis ATCC 35984 after 12 to 16 hrs by broth micro-dilution method; type: functional; outline: as §1
[5] = Inhibition of recombinant YycG kinase HK domain autophosphorylation activity (unknown origin) expressed in Escherichia coli BL21 (DE3) preincubated for 30 mins by ATP-Luminescence assay
Outline: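 YycG HATPase_c + HisKA domains, expressed in E. coli BL21(DE3), purified on Ni-NTA. Protein at 0.13 mmol/L pre-incubated with serial compound dilutions in 40 mmol/L Tris pH 8.0, 20 mmol/L MgCl₂, 0.1 mg/mL BSA, 25 °C 30 min. ATP 4 mmol/L added, 30 min at 25 °C. Remaining ATP measured by Kinase-Glo luminescence. IC50 fitted from phosphorylation-inhibition rates.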

Row | SMILES | MIC [2] [µM] | MIC (Escherichia coli) [µM] | MIC (Staphylococcus aureus) [µM] | MIC (Shigella flexneri) [µM] | MIC [4] [µM] | IC50 [5] [µM] | Activity [1] | Activity [3]
1 | CCOC(=O)C1=C(C)N=c2s/c(=C\c3ccc(OCC(=O)O)cc3)c(=O)n2C1c1ccc(Cl)cc1 (configuration not stated) | 200 (≈ 103 µg/mL) | > 200 | – | > 200 | 200 (≈ 103 µg/mL) | – | inactive | Non-toxic
2 | Cc1nnc(SCC2=C(C(=O)O)N3C(=O)[C@@H](NC(=O)Cn4cnnn4)[C@H]3SC2)s1 [CEFAZOLIN] | 17.6 (≈ 8 µg/mL) | – | 17.6 (≈ 8 µg/mL) | – | 17.6 (≈ 8 µg/mL) | – | – | –
3 | CCOC(=O)C1=C(C)N=c2s/c(=C\c3ccc(OCC(=O)O)cc3)c(=O)n2C1c1ccc(OC)cc1 (configuration not stated) | 50 (≈ 25.4 µg/mL) | > 200 | – | > 200 | 50 (≈ 25.4 µg/mL) | – | inactive | Non-toxic
4 | CCOC(=O)C1=C(c2ccccc2)N=c2s/c(=C\c3ccc(-c4cccc(C(=O)O)c4)o3)c(=O)n2C1c1ccccc1 (configuration not stated) | 200 (≈ 115 µg/mL) | > 200 | – | > 200 | 200 (≈ 115 µg/mL) | – | inactive | Non-toxic
5 | CCOC(=O)C1=C(c2ccccc2)N=c2s/c(=C\c3ccc(-c4cccc(C(=O)O)c4)o3)c(=O)n2C1c1ccc2c(c1)OCO2 (configuration not stated) | 6.25 (≈ 3.88 µg/mL) | > 200 | 6.25 (≈ 3.88 µg/mL) | > 200 | 6.25 (≈ 3.88 µg/mL) | 14 | Active | Non-toxic
6 | CCOC(=O)C1=C(c2ccccc2)N=c2s/c(=C\c3ccc(-c4cccc(C(=O)O)c4)o3)c(=O)n2C1c1ccc(F)cc1 (configuration not stated) | 3.12 (≈ 1.86 µg/mL) | > 200 | 6.25 (≈ 3.72 µg/mL) | > 200 | 6.25 (≈ 3.72 µg/mL) | – | Active | Non-toxic
7 | CCOC(=O)C1=C(C)N=c2s/c(=C\c3ccc(OCC(=O)O)c(OC)c3)c(=O)n2C1c1ccc(OC)cc1 (configuration not stated) | 50 (≈ 26.9 µg/mL) | > 200 | – | > 200 | 50 (≈ 26.9 µg/mL) | – | inactive | –
8 | CCOC(=O)C1=C(c2ccccc2)N=c2s/c(=C\c3ccc(-c4cccc(C(=O)O)c4)o3)c(=O)n2C1c1ccc(O)cc1 (configuration not stated) | 50 (≈ 29.6 µg/mL) | > 200 | – | > 200 | 50 (≈ 29.6 µg/mL) | – | inactive | Non-toxic
9 | CCOC(=O)C1=C(c2ccccc2)N=c2s/c(=C\c3ccc(-c4ccc(C(=O)O)cc4)o3)c(=O)n2C1c1ccc(F)cc1 (configuration not stated) | 6.25 (≈ 3.72 µg/mL) | > 200 | 6.25 (≈ 3.72 µg/mL) | > 200 | 6.25 (≈ 3.72 µg/mL) | – | Active | Non-toxic
10 | CCOC(=O)C1=C(c2ccccc2)N=c2s/c(=C\c3ccc(OCC(=O)O)c(OC)c3)c(=O)n2C1c1ccc(Cl)cc1 (configuration not stated) | 200 (≈ 121 µg/mL) | > 200 | – | > 200 | 200 (≈ 121 µg/mL) | – | inactive | –

More lines, in order of falling MIC [4], values ahead:

Row | MIC [2] [µM] | MIC (Escherichia coli) [µM] | MIC (Staphylococcus aureus) [µM] | MIC (Shigella flexneri) [µM] | MIC [4] [µM] | IC50 [5] [µM] | SMILES | Activity [1] | Activity [3]
11 | 3.12 (≈ 1.91 µg/mL) | > 200 | 6.25 (≈ 3.82 µg/mL) | > 200 | 6.25 (≈ 3.82 µg/mL) | – | CCOC(=O)C1=C(c2ccccc2)N=c2s/c(=C\c3ccc(-c4ccc(C(=O)O)cc4)o3)c(=O)n2C1c1ccc(Cl)cc1 (configuration not stated) | Active | Non-toxic
12 | 3.12 (≈ 1.63 µg/mL) | > 200 | 6.25 (≈ 3.27 µg/mL) | > 200 | 6.25 (≈ 3.27 µg/mL) | – | O=C(O)c1cccc(-c2ccc(/C=c3\sc4n(c3=O)C(c3ccc(F)cc3)C=C(c3ccccc3)N=4)o2)c1 (configuration not stated) | Active | Non-toxic
13 | – | > 200 | – | > 200 | 6.25 (≈ 3.4 µg/mL) | – | CCOC(=O)C1=C(C)N=c2s/c(=C\c3ccc(-c4cccc(C(=O)O)c4)o3)c(=O)n2C1c1ccc(OC)cc1 (configuration not stated) | inactive | Non-toxic
14 | 6.25 (≈ 3.79 µg/mL) | > 200 | – | > 200 | 6.25 (≈ 3.79 µg/mL) | – | CCOC(=O)C1=C(c2ccccc2)N=c2s/c(=C\c3ccc(-c4ccc(C(=O)O)cc4)o3)c(=O)n2C1c1ccc(OC)cc1 (configuration not stated) | inactive | Non-toxic
15 | 3.12 (≈ 1.9 µg/mL) | > 200 | – | > 200 | 3.12 (≈ 1.9 µg/mL) | – | CCOC(=O)C1=C(c2ccccc2)N=c2s/c(=C\c3ccc(-c4cccc(C(=O)O)c4)o3)c(=O)n2C1c1ccc(OC)cc1 (configuration not stated) | Active | Non-toxic
16 | 3.12 (≈ 1.8 µg/mL) | > 200 | – | > 200 | 3.12 (≈ 1.8 µg/mL) | – | CCOC(=O)C1=C(c2ccccc2)N=c2s/c(=C\c3ccc(OCC(=O)O)cc3)c(=O)n2C1c1ccc(Cl)cc1 (configuration not stated) | inactive | Non-toxic
17 | 3.12 (≈ 1.91 µg/mL) | > 200 | 6.25 (≈ 3.82 µg/mL) | > 200 | 1.56 (≈ 0.953 µg/mL) | 12.7 | CCOC(=O)C1=C(c2ccccc2)N=c2s/c(=C\c3ccc(-c4cccc(C(=O)O)c4)o3)c(=O)n2C1c1ccc(Cl)cc1 (configuration not stated) | Active | Non-toxic
18 | 3.12 (≈ 1.94 µg/mL) | > 200 | 25 (≈ 15.5 µg/mL) | > 200 | 1.56 (≈ 0.97 µg/mL) | – | CCOC(=O)C1=C(c2ccccc2)N=c2s/c(=C\c3ccc(-c4cccc(C(=O)O)c4)o3)c(=O)n2C1c1ccc([N+](=O)[O-])cc1 (configuration not stated) | inactive | Non-toxic
19 | 6.25 (≈ 3.34 µg/mL) | > 200 | 6.25 (≈ 3.34 µg/mL) | > 200 | 1.56 (≈ 0.834 µg/mL) | 49.9 | COc1ccc(C2C=C(c3ccccc3)N=c3s/c(=C\c4ccc(-c5cccc(C(=O)O)c5)o4)c(=O)n32)cc1 (configuration not stated) | inactive | Non-toxic
20 | 6.25 (≈ 3.37 µg/mL) | > 200 | 3.12 (≈ 1.68 µg/mL) | > 200 | 1.56 (≈ 0.841 µg/mL) | 55.6 | O=C(O)c1cccc(-c2ccc(/C=c3\sc4n(c3=O)C(c3ccc(Cl)cc3)C=C(c3ccccc3)N=4)o2)c1 (configuration not stated) | Active | Non-toxic
